Series [1] in a line: Clinical single-dose pharmacokinetics of semaglutide in plasma. The format is in vivo, human. To be noted: T2DM, single s.c. dose 0.5 mg semaglutide. In short, it runs like this: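 Same crossover design in T2DM adults: single s.c. dose of 1 mg/mL (243 nmol/mL) product, 6–9 week washout. EDTA plasma drawn pre-dose to 840 h (35 days), kept on ice 10 min, spun 1500g 10 min 4 °C, stored −20 °C. Measured by validated LC-MS/MS. Log-transformed Cmax analysed by linear normal model with treatment, period and participant as fixed effects.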

Series [2] in a line: Safety in the clinical study. To be noted: for AEs of severity Mild, % / AEs of severity Moderate, % / AEs of severity Severe, % / AEs with outcome Recovered/resolved, % / AEs with outcome Recovering/resolving, % / AEs with relationship to study product Possible, % / AEs with relationship to study product Probable, % / AEs with relationship to study product Unlikely, % / Decreased appetite, % / Gastrointestinal disorders (SOC), % / General disorders and administration site conditions (SOC), % / Headache, % / Metabolism and nutrition disorders (SOC), % / Nausea, % / Nervous system disorders (SOC), % / Serious AEs, % / Vomiting, % / Treatment emergent AEs, %: percent of individuals; for Overall tolerability in the clinical study: T2DM. The format is in vivo, human. In short, it runs like this:
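Adverse events and hypoglycaemia recorded continuously; treatment-emergent if from dosing to 35 days post-dose. Hypoglycaemia was BG-confirmed (BG < 2.8 mmol/L, i.e. PG < 3.1 mmol/L) or severe (needing assistance). Antibody samples taken pre-dose and at days 14, 28 and 35; validated assays. Anti-icodec-positive samples tested for human insulin cross-reactivity. Descriptive statistics.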

For series [3] the following is noted: insulin-naïve T2DM, phase 3 ONWARDS 1 and 3; cited from earlier work.
Series [4] in a line: Clinical single-dose pharmacokinetics of insulin icodec in serum. The format is in vivo, human. To be noted: T2DM, single s.c. dose 175 U icodec. In short, it runs like this: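 T2DM adults (18–64 y, metformin ± one OAD, 80–120 kg, HbA1c 6.0–8.5%) in a randomised, double-blind, three-period crossover. Single s.c. dose of 700 U/mL product; washout 6–9 weeks. Serum sampled pre-dose to 840 h, clotted 30 min at RT, spun 1500g 10 min 4 °C, stored −20 °C; validated LOCI. Log Cmax fitted by linear model (treatment, period, participant fixed); tmax descriptive.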

Where [5] appears, read: number of events, treatment emergent.

The values below come from article PMC11564230 (Clinical Drug Investigation, 2024).

Where only a bound is given, the exact number is not on record here.

On to `CC[C@H](C)[C@H](NC(=O)[C@H](Cc1ccccc1)NC(=O)[C@H](CCC(=O)O)NC(=O)[C@H](CCCCNC(=O)COCCOCCNC(=O)COCCOCCNC(=O)CC[C@H](NC(=O)CCCCCCCCCCCCCCCCC(=O)O)C(=O)O)NC(=O)[C@H](C)NC(=O)[C@H](C)NC(=O)[C@H](CCC(N)=O)NC(=O)CNC(=O)[C@H](CCC(=O)O)NC(=O)[C@H](CC(C)C)NC(=O)[C@H](Cc1ccc(O)cc1)NC(=O)[C@H](CO)NC(=O)[C@H](CO)NC(=O)[C@@H](NC(=O)[C@H](CC(=O)O)NC(=O)[C@H](CO)NC(=O)[C@@H](NC(=O)[C@H](Cc1ccccc1)NC(=O)[C@@H](NC(=O)CNC(=O)[C@H](CCC(=O)O)NC(=O)C(C)(C)NC(=O)[C@@H](N)Cc1cnc[nH]1)[C@@H](C)O)[C@@H](C)O)C(C)C)C(=O)N[C@@H](C)C(=O)N[C@@H](Cc1c[nH]c2ccccc12)C(=O)N[C@@H](CC(C)C)C(=O)N[C@H](C(=O)N[C@@H](CCCNC(=N)N)C(=O)NCC(=O)N[C@@H](CCCNC(=N)N)C(=O)NCC(=O)O)C(C)C` [Semaglutide, semaglutide], for which the “Maximum concentration after single dose (Cmax,SD,Semaglutide), LS mean” value in series [1] (plasma, LS mean, N 30/28) is reported as 8 nmol/L. In addition, the “Median time to maximum semaglutide concentration after single dose (tmax,SD,Semaglutide)” value in series [1] (median) is on record as 84 h. Besides, the “Participants positive for anti-semaglutide antibodies” value in series [2] (assessed following IcoSema administration) is given as “No participants were positive”. Further, in series [2] (treatment emergent), the “AEs of severity Mild, %” value was “(57.1) %”; the “AEs of severity Moderate, %” value is “(17.9) %”; the “AEs of severity Severe, %” value is “(0.0) %”; the “AEs with outcome Recovered/resolved, %” value is given as “(60.7) %”. Moreover, in series [2] (treatment emergent), the “AEs with outcome Recovering/resolving, %” value is given as “(0.0) %”; the “AEs with relationship to study product Possible, %” value is on record as “(28.6) %”; the “AEs with relationship to study product Probable, %” value was “(42.9) %”; the “AEs with relationship to study product Unlikely, %” value is reported as “(21.4) %”. Also, in series [2] (treatment emergent), the “Decreased appetite, %” value is “(17.9) %”; the “Gastrointestinal disorders (SOC), %” value is on record as “(42.9) %”; the “General disorders and administration site conditions (SOC), %” value is “(14.3) %”; the “Headache, %” value was “(7.1) %”. In series [2] (treatment emergent), the “Metabolism and nutrition disorders (SOC), %” value is “(21.4) %”; the “Nausea, %” value is reported as “(21.4) %”; the “Nervous system disorders (SOC), %” value is “(17.9) %”; the “Serious AEs, %” value is listed as “(0.0) %”. The “Vomiting, %” value in series [2] (treatment emergent) was “(7.1) %”. The “Treatment emergent AEs, %” value in series [2] (until 35 days after dosing) is on record as “(60.7) %”. Further, in series [2] (single s.c. dose), the “Overall tolerability in the clinical study” value is listed as “well-tolerated”.

For the compound insulin degludec, in series [3], the “Rate of clinically significant or severe hypoglycaemia” value is on record as < 1 episode per patient-year of exposure.

For the compound insulin icodec, the “Rate of clinically significant or severe hypoglycaemia” value in series [3] was < 1 episode per patient-year of exposure. Further, the “Maximum concentration after single dose (Cmax,SD,Icodec), LS mean” value in series [4] (serum, LS mean, N 30/28) was determined as 95 nmol/L. For the same compound, the “Median time to maximum icodec concentration after single dose (tmax,SD,Icodec)” value in series [4] (median) is reported as 24 h. Further, in series [2] (BG < 2.8 mmol/L, PG < 3.1 mmol/L, single s.c. dose, until 35 days after dose), the “Treatment-emergent BG confirmed hypoglycaemic episodes” value is listed as “three”. Besides, in series [2] (assessed following IcoSema and icodec administration), the “Participants positive for anti-icodec antibodies at least once during the study” value is given as 13 participants. In addition, in series [2] (setting [5]), the “AEs of severity Mild, E” value is 23; the “AEs of severity Moderate, E” value is listed as 6; the “AEs of severity Severe, E” value was 1; the “AEs with outcome Recovered/resolved, E” value is reported as 30. Also, in series [2] (setting [5]), the “AEs with outcome Recovering/resolving, E” value worked out at 0; the “AEs with relationship to study product Possible, E” value is 14; the “AEs with relationship to study product Probable, E” value was determined as 4; the “AEs with relationship to study product Unlikely, E” value worked out at 12. Moreover, in series [2] (setting [5]), the “Decreased appetite, E” value is listed as 3; the “Gastrointestinal disorders (SOC), E” value amounted to 5; the “General disorders and administration site conditions (SOC), E” value is listed as 2; the “Headache, E” value came to 5. Moreover, in series [2] (setting [5]), the “Metabolism and nutrition disorders (SOC), E” value was found to be 3; the “Nausea, E” value is on record as 0; the “Nervous system disorders (SOC), E” value was 5; the “Serious AEs, E” value was 1. The “Vomiting, E” value in series [2] (setting [5]) is recorded as 0. Moreover, the “Treatment emergent AEs, E” value in series [2] (number of events, until 35 days after dosing) was 30. In series [2] (of the anti-icodec antibody positive participants), the “Participants positive for anti-icodec antibodies cross-reacting to human insulin at least once” value was determined as 12 participants. Further, in series [2] (treatment emergent), the “AEs of severity Mild, %” value was “(42.9) %”; the “AEs of severity Moderate, %” value is on record as “(17.9) %”; the “AEs of severity Severe, %” value is recorded as “(3.6) %”; the “AEs with outcome Recovered/resolved, %” value is reported as “(53.6) %”. Also, in series [2] (treatment emergent), the “AEs with outcome Recovering/resolving, %” value is recorded as “(0.0) %”; the “AEs with relationship to study product Possible, %” value was “(28.6) %”; the “AEs with relationship to study product Probable, %” value is “(10.7) %”; the “AEs with relationship to study product Unlikely, %” value is “(32.1) %”. For the same compound, in series [2] (treatment emergent), the “Decreased appetite, %” value is on record as “(10.7) %”; the “Gastrointestinal disorders (SOC), %” value is “(14.3) %”; the “General disorders and administration site conditions (SOC), %” value is on record as “(7.1) %”; the “Headache, %” value is “(14.3) %”. In series [2] (treatment emergent), the “Metabolism and nutrition disorders (SOC), %” value is “(10.7) %”; the “Nausea, %” value is given as “(0.0) %”; the “Nervous system disorders (SOC), %” value was “(14.3) %”; the “Serious AEs, %” value was “(3.6) %”. For the same compound, the “Vomiting, %” value in series [2] (treatment emergent) is reported as “(0.0) %”. The “Treatment emergent AEs, %” value in series [2] (until 35 days after dosing) is listed as “(53.6) %”. The “Overall tolerability in the clinical study” value in series [2] (single s.c. dose) is “well-tolerated”.
